Laboratory results from ChEMBL document CHEMBL1155217, “Synthesis and evaluation of 3-(dihydroxyboryl)benzoic acids as D,D-carboxypeptidase R39 inhibitors” (J Med Chem, 2009).
Numbering of substitutions follows the chain as printed.

Key:
[1] = test system: Streptococcus pneumoniae; experiment: Inhibition of Streptococcus pneumoniae PBP1B assessed as residual activity at 1 mM after 60 mins by SDS-PAGE
[2] = molecular target: D-alanyl-D-alanine carboxypeptidase (Actinomadura sp. R39, UniProt P39045); experiment: Inhibition of Actinomadura sp. R39 penicillin-binding protein preincubated for 60 mins before addition of substrate mixture of (R)-[2-(benzoylamino)propionylsulfanyl]acetic acid and 5,5'-dithiobis(2-nitrobenzoic acid)
Summary of the method: (§1)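 Purified R39 (3.5 nM) preincubated with compound in 10 mM sodium phosphate pH 7.2, 100 mM NaCl, 100 mM D-alanine, 0.01 mg/mL BSA, 60 min, 25 °C. S2d then added (final 1 mM) with DTNB (final 0.5 mM; 1% v/v DMF). Initial hydrolysis rate read at 412 nm. Spontaneous substrate hydrolysis was measured without enzyme. Triplicates. IC50 from nonlinear regression of RA across a concentration range.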

[3] = molecular target: T1, Penicillin-binding protein 2X (Streptococcus pneumoniae R6) (UniProt P59676); experiment: Inhibition of penicillin-sensitive Streptococcus pneumoniae R6 PBP2X assessed as residual activity at 500 uM preincubated for 60 mins before addition of substrate mixture of (R)-[2-(benzoylamino)propionylsulfanyl]acetic acid and 5,5'-dithiobis(2-nitrobenzoic acid)
T1 sequence (whole entry): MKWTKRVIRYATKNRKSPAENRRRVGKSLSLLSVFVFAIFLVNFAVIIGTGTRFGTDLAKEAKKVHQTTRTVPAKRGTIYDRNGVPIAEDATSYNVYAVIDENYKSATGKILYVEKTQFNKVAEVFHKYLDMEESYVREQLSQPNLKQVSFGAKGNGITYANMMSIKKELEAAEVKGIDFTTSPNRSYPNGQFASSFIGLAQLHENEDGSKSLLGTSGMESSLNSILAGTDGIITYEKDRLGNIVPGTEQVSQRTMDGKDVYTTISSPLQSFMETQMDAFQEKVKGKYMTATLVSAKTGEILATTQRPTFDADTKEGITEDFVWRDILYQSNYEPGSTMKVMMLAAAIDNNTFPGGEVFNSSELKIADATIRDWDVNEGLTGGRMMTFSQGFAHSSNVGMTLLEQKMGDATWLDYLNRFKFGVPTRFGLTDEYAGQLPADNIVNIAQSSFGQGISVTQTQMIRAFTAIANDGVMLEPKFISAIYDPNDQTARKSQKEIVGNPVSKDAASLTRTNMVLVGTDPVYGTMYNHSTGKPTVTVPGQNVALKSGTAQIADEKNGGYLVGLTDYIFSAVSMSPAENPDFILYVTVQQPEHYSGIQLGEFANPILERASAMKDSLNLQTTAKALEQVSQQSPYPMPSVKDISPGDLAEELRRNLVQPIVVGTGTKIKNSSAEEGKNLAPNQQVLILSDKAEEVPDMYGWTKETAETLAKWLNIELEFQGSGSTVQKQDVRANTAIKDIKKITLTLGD
Summary of the method: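 S. pneumoniae PBP2xR6 (0.09 μM) was preincubated with compound in 10 mM sodium phosphate pH 7.0 with 0.01 mg/mL BSA, for 60 min at 25 °C. S2d (1 mM final) and DTNB (0.5 mM final) were added, and the initial hydrolysis rate was monitored at 412 nm. Uninhibited activity (six replicates per plate) was set as 100%; assays ran in triplicate.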

[4] = molecular target: T2, Penicillin-binding protein 2x (Streptococcus pneumoniae serotype 4 (strain ATCC BAA-334 / TIGR4)) (UniProt P14677); experiment: Inhibition of penicillin-resistant Streptococcus pneumoniae 5204 PBP2X assessed as residual activity at 100 uM preincubated for 4 hrs before addition of substrate mixture of (R)-[2-(benzoylamino)propionylsulfanyl]acetic acid and 5,5'-dithiobis(2-nitrobenzoic acid)
T2 sequence (whole entry): T1 sequence (whole entry) with M385T
Summary of the method: (§2)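 PBP2x-5204 (0.6 μM) preincubated with compound in 10 mM sodium phosphate pH 7.0, 70 mM D-alanine, 0.01 mg/mL BSA, 4 h, 25 °C. S2d (final 1 mM) and DTNB (final 0.5 mM) then added. Residual activity taken from initial rate at 412 nm against uninhibited enzyme (six replicates per plate). Triplicates. IC50 by nonlinear regression.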

[5] = molecular target: Penicillin-binding protein 2x (Streptococcus pneumoniae serotype 4 (strain ATCC BAA-334 / TIGR4), UniProt P14677); experiment: Inhibition of penicillin-resistant Streptococcus pneumoniae 5204 PBP2X preincubated for 4 hrs before addition of substrate mixture of (R)-[2-(benzoylamino)propionylsulfanyl]acetic acid and 5,5'-dithiobis(2-nitrobenzoic acid); summary of the method: as §2
[6] = molecular target: T2, Penicillin-binding protein 2x (Streptococcus pneumoniae serotype 4 (strain ATCC BAA-334 / TIGR4)); experiment: Inhibition of penicillin-resistant Streptococcus pneumoniae 5204 PBP2X assessed as residual activity at 500 uM preincubated for 4 hrs before addition of substrate mixture of (R)-[2-(benzoylamino)propionylsulfanyl]acetic acid and 5,5'-dithiobis(2-nitrobenzoic acid); summary of the method: as §2
[7] = molecular target: D-alanyl-D-alanine carboxypeptidase (Actinomadura sp. R39) (UniProt P39045); experiment: Inhibition of Actinomadura sp. R39 penicillin-binding protein assessed as residual activity at 500 uM preincubated for 60 mins before addition of substrate mixture of (R)-[2-(benzoylamino)propionylsulfanyl]acetic acid and 5,5'-dithiobis(2-nitrobenzoic acid)
Summary of the method: (§3)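 Purified Actinomadura R39 D,D-peptidase (3.5 nM) was preincubated with compound for 60 min at 25 °C. S2d (1 mM final) and DTNB (0.5 mM final) were then added, with 1% v/v DMF. Initial rate was read at 412 nm, corrected for enzyme-free hydrolysis, in triplicate.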

[8] = Solubility in sodium phosphate buffer saline of pH 7.2 at 1 mM; type: physicochemical; conditions: pH 7.2, 1000 µM
[9] = molecular target: D-alanyl-D-alanine carboxypeptidase (Actinomadura sp. R39) (UniProt P39045); experiment: Inhibition of Actinomadura sp. R39 penicillin-binding protein at 0.5 mM preincubated for 60 mins before addition of substrate mixture of (R)-[2-(benzoylamino)propionylsulfanyl]acetic acid and 5,5'-dithiobis(2-nitrobenzoic acid); summary of the method: as §3
[10] = Solubility in sodium phosphate buffer saline of pH 7.2; type: physicochemical
[11] = molecular target: T1, Penicillin-binding protein 2X (Streptococcus pneumoniae R6); experiment: Inhibition of penicillin-sensitive Streptococcus pneumoniae R6 PBP2X assessed as residual activity at 100 uM preincubated for 60 mins before addition of substrate mixture of (R)-[2-(benzoylamino)propionylsulfanyl]acetic acid and 5,5'-dithiobis(2-nitrobenzoic acid)
Summary of the method: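 PBP2x-R6 (0.09 μM) preincubated with compound in 10 mM sodium phosphate pH 7.0, 0.01 mg/mL BSA, 60 min, 25 °C. S2d (final 1 mM) and DTNB (final 0.5 mM) then added. Residual activity from initial rate at 412 nm, relative to enzyme-only wells. Triplicates. Repeated with 0.01% Triton X-100 when RA <80%.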

[12] = molecular target: D-alanyl-D-alanine carboxypeptidase (Actinomadura sp. R39) (UniProt P39045); experiment: Inhibition of Actinomadura sp. R39 penicillin-binding protein assessed as residual activity at 100 uM preincubated for 60 mins before addition of substrate mixture of (R)-[2-(benzoylamino)propionylsulfanyl]acetic acid and 5,5'-dithiobis(2-nitrobenzoic acid); summary of the method: as §1

Chain of D-alanyl-D-alanine carboxypeptidase (Actinomadura sp. R39) (P39045 whole entry): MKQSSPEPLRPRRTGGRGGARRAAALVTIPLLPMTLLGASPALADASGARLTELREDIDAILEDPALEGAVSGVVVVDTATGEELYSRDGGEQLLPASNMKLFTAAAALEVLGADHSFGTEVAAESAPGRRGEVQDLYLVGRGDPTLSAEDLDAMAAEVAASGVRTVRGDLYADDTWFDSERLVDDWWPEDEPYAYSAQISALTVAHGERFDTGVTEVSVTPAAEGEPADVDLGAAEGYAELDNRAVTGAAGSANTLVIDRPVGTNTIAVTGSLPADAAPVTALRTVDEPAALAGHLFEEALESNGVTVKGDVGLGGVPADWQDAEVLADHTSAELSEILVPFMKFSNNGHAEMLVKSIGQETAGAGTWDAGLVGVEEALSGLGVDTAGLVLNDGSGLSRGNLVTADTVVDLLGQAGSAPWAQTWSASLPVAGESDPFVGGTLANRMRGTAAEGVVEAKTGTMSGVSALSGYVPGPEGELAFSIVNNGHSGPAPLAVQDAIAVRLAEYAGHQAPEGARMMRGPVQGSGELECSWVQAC
Chain of D-alanyl-D-alanine carboxypeptidase (P39045 whole entry): as above
Chain of Penicillin-binding protein 2x (P14677 whole entry, looked up): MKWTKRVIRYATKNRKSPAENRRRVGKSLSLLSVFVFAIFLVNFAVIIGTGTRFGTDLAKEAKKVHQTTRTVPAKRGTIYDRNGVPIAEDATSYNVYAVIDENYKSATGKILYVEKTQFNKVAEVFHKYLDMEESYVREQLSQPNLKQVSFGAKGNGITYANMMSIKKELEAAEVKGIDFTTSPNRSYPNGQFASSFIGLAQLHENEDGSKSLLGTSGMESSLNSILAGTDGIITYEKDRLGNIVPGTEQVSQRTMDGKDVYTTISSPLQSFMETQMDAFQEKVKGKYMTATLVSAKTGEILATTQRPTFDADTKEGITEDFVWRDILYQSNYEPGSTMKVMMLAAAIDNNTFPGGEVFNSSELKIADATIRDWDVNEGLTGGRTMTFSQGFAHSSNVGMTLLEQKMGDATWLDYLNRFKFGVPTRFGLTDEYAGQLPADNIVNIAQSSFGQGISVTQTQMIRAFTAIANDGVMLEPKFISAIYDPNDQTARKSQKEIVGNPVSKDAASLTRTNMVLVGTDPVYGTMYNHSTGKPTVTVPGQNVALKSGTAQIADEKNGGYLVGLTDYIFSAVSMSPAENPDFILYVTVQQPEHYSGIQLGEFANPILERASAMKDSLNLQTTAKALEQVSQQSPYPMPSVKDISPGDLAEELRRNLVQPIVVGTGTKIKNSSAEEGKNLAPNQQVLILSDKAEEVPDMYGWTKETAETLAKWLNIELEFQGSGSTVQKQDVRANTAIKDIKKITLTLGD

Question: Which results are given for `O=C(O)c1cc(NC(=O)c2ccccc2)cc(B(O)O)c1`?
Answer: Activity [1]: 85%; IC50 [2]: 34 µM

Question: For `CN(C)c1cccc2c(S(=O)(=O)Nc3cccc(B(O)O)c3)cccc12`, which Activity [3] is on record?
Answer: 91%

Question: For `COc1ccccc1C(=O)Nc1cc(B(O)O)cc(C(=O)O)c1`, which Activity [1] is on record?
Answer: 82%

Question: And the IC50 [2]?
Answer: 23 µM

Question: For `O=C(O)c1cc(NC(=O)c2cccs2)cc(B(O)O)c1`, which Activity [1] is on record?
Answer: 70%

Question: And the IC50 [2]?
Answer: 32 µM

Question: Which IC50 [2] does the source give for `O=C(O)c1cccc(B(O)O)c1` here?
Answer: 400 µM

Question: For `O=C(Cc1ccccc1)Nc1cc(B(O)O)cc(C(=O)O)c1`, which IC50 [2] is on record?
Answer: 88 µM

Question: For `OB(O)c1ccc(Oc2ccccc2)cc1`, which Activity [4] is on record?
Answer: 108%

Question: With `O=C(O)c1ccc(B(O)O)s1` as the compound, how does the IC50 [5] read?
Answer: > 1000 µM

Question: For `O=C(COc1ccccc1)Nc1cc(B(O)O)cc(C(=O)O)c1`, which Activity [1] is on record?
Answer: 83%

Question: What about the IC50 [2] of the same compound?
Answer: 28 µM

Question: Which results are given for `CC1(C)OB(c2cccc(C(=O)O)c2)OC1(C)C`?
Answer: Activity [3]: 93%; Activity [6]: 98%; Activity [7]: 38%; solubility [8]: Insoluble; inhibition [9]: > 50%

Question: With `OB(O)c1ccc(-c2ccc(B(O)O)cc2)cc1` as the compound, how does the Activity [4] read?
Answer: 95%

Question: And the solubility [10]?
Answer: Insoluble

Question: What about the Activity [11] of the same compound?
Answer: 104%

Question: Which results are given for `OB(O)c1ccc(-c2ccccc2)cc1` [BIPHENYLBORONIC ACID]?
Answer: Activity [4]: 120%; Activity [12]: 104%; solubility [10]: Insoluble; Activity [11]: 90%

Question: What does the source list for `O=C(Cc1cccs1)Nc1cc(B(O)O)cc(C(=O)O)c1`?
Answer: Activity [1]: 53%; IC50 [2]: 78 µM

Question: Which Activity [3] does the source give for `OB(O)c1ccccc1` [PHENYLBORONIC ACID] here?
Answer: 114%

Question: What about the Activity [6] of the same compound?
Answer: 78%

Question: What about the solubility [8] of the same compound?
Answer: Insoluble

Question: What about the inhibition [9] of the same compound?
Answer: 50%
